Sampled rows, rich in hits. Any-hit rate of the full collection: about 2.1%.
SR-BI uptake up = activators of SR-BI mediated DiI-HDL uptake, primary screen, ldlA[mSR-BI] CHO cells, DiI fluorescence; 3 h; 100 = double the neutral-control signal; activation, % at 12.5 µM; actives 0.096% (n = 320,000); AID 504775, 2011;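 active means mean replicate activation of at least 60% and every replicate at or above 60%; inconclusive means mean or all-replicate condition met, but not both; inactive means mean below 60% and not all replicates reaching 60%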;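 further: 0% = median plate neutral-control signal and 100% = twice that signal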
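system = CHO ldlA[mSR-BI] cells, LDL receptor-null, SR-BI overexpressing | medium = Ham's F12 with 0.5% BSA, HEPES 25 mM, pH 7.4 | probe or stimulus = DiI-HDL 10 µg/mL | compound dosing = single-point compound dose | incubation = compound exposure 3 h, 37 °C | technique = DiI fluorescence, bottom read | read-out = cell-associated DiI fluorescence as measure of HDL uptake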
PKA-R2B act = activators of PKA-R2B holoenzyme, primary screen, biochemical, fluorescence polarization, Cy5-IP20, human | activation, % at 11.4 µM | cAMP-dependent protein kinase catalytic subunit beta (Homo sapiens) + cAMP-dependent … | PKA-R2B holoenzyme dissociation; R2B truncated from residue 108, S112A mutant; 0% DMSO only, 100% 113 µM cGMP | actives 0.079% (n = 340,000);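 active means activation above a cutoff set at the mean over all compounds plus 3 SD, cut at about 18% in these data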;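 further: higher means more holoenzyme dissociation and a rise in polarization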
Target sequence (P31323 whole entry, looked up, other chains not shown, the tested form may be a part): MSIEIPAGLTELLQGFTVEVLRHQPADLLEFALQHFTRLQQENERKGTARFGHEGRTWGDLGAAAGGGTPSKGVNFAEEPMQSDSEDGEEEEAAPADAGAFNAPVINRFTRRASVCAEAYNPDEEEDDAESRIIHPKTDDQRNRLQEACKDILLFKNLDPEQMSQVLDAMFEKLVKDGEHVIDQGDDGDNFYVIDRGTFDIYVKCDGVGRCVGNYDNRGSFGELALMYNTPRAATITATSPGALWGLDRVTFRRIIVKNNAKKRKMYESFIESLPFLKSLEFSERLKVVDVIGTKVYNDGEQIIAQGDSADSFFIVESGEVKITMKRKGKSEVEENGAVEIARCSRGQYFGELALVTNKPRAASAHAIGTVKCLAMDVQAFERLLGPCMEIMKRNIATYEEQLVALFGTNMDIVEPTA
PKA-R1A activ = activators of PKA-R1A holoenzyme, primary screen, biochemical, fluorescence polarization, Cy5-IP20, bovine R1A, mouse PKAc; actives 0.083% (n = 340,000); PKA-R1A dissociation; scaled: DMSO 0%, 113 µM cGMP 100%; AID 504707, 2011; cAMP-dependent protein kinase type I-alpha regulatory subunit (Bos taurus) + …; activation, % at 11.4 µM;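 active means percent activation above the mean of all tested compounds plus 3 SD, cut at about 19% in these data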;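 further: higher means more PKAc released from R1A so a rise in polarization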
CDK5 inh = inhibitors of human CDK5/p35 kinase, primary screen, biochemical, single concentration. Cyclin-dependent kinase 5 (Homo sapiens) + Cyclin-dependent kinase 5 activator 1 (Homo …. Recombinant CDK5/p35, ADP-Glo luminescence, 60 min. inhibition, % at 10 µM. actives 0.01% (n = 330,000);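 active means highest replicate inhibition of at least 50% and at least 75% of replicates reaching 50%; inconclusive means only one of the two criteria met; inactive means both criteria failed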;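 further: plate controls were DMSO neutral control for no effect and GW8510 at 10 µM for full effect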
SR-BI HDL uptake = inhibitors of SR-BI mediated HDL lipid uptake, primary screen, ldlA[mSR-BI] cells, fluorescence, single point | ldlA[mSR-BI] CHO cells, DiI-HDL uptake fluorescence, 3 h | Scavenger receptor class B member 1 (Mus musculus), Q61009 | actives 0.96% (n = 320,000) | inhibition, % at 12.5 µM | AID 488896, 2010;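 active means mean replicate inhibition of at least 70% and a set share of replicates each scoring 70 or more; inconclusive means meets just one of the two criteria; inactive means fails both criteria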;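 further: 0% = median of neutral control wells and 100% = median of positive control wells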
dFosB activator = activators of delta FosB homodimer, primary screen, biochemical, fluorescence polarization, TAMRA-CDK5 oligo, single point; Protein FosB (Mus musculus), P13346; purified delta FosB; percent of positive-control signal above neutral wells; activation, % at 25 µM; actives 0.99% (n = 340,000);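 active means mean activation above about 17%, with every replicate also reaching it, limit read from the data, passing the limit was not always enough; inconclusive means only one of the two conditions met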
* = called active by the depositor; ? = inconclusive; . = no result shown.

SMILES	SR-BI uptake up	PKA-R2B act	PKA-R1A activ	CDK5 inh	SR-BI HDL uptake	dFosB activator
COc1ccc(CC(=O)Nc2cccc(-c3ccc4nncn4n3)c2)cc1OC	.	4.5	-9.8	-0.2	.	63.5*
Cn1c(SCc2cccc(C(F)(F)F)c2)nnc1-c1ccco1	164.0*	-11.2	0.4	0.1	-164.0	-2.8
COc1cc(-c2nc(-c3ccc(NC(=O)c4ccc(Br)o4)cc3)no2)cc(OC)c1OC	-41.7	-6.5	0.8	0.2	41.7	49.1*
CCc1ccc(-c2cc(C)no2)cc1S(=O)(=O)N1CCN(c2ccc(F)cc2)CC1	-51.4	-9.7	-5.1	.	51.4	-4.7
O=C(/C=C/c1ccc(Cl)c([N+](=O)[O-])c1)Nc1ccc(N2CCCC2)cc1	-69.3	-8.8	9.2	0.3	69.3	28.4*
CC1(C)CC(CC(=O)NC(=S)Nc2ccc([N+](=O)[O-])cc2)C(=O)O1 (stereo not drawn)	-89.5	10.4	-11.9	-1.0	89.5*	-13.0
Cc1onc(-c2c(F)cccc2Cl)c1C(=O)Nc1cccc(S(=O)(=O)NC2=NCCC2)c1	5.5	-10.7	-8.9	-1.4	-5.5	-4.8
COc1ccccc1NS(=O)(=O)c1cccc(NS(=O)(=O)c2ccc(Cl)c(C(=O)O)c2)c1	-16.2	-2.0	-3.2	0.5	16.2	-13.6
Nc1cc(=O)[nH]c(SCC(=O)Nc2ccc(N3CCCCC3)cc2)n1	17.2	-12.4	6.3	0.0	-17.2	-4.5
O=C(CSc1ccc(-c2cccnc2)nn1)Nc1ccc(F)cc1	14.3	4.8	-2.4	-0.2	-14.3	-0.1
CCOC(=O)c1c(NC(=O)Nc2ccccc2)sc(C)c1C	-85.5	-0.6	-5.1	1.0	85.5*	-1.3
CC1=C(C#N)C(=O)N(C)C(C)(C)C1	140.4*	6.5	4.6	0.1	-140.4	-3.8
O=C(NNC(=S)NC(=O)c1ccccc1[N+](=O)[O-])c1ccccc1[N+](=O)[O-]	20.4	-3.2	7.7	-0.5	-20.4	-5.8
Oc1ccc(Cl)cc1C1=NNC(c2ccc(Cl)cc2)C1 (stereo not drawn)	-83.7	-2.8	-2.6	-0.6	83.7*	-4.5
N#Cc1ccc(/C=C\c2nccc3c2[nH]c2ccccc23)cc1	-59.0	1.3	1.6	1.8	59.0	?
COc1ccc(O)c(C(=O)c2coc(=N)c(C(=O)Nc3ccc(SC(F)F)cc3)c2)c1	-76.0	-1.7	-2.4	-0.4	76.0*	-12.4
O=C(c1cc(-c2ccc(Cl)cc2)n[nH]1)N1CCc2ccccc2C1	10.0	-5.7	-10.3	.	-10.0	6.9
COC(=O)c1ccc(NS(=O)(=O)NC(=O)c2cn(C)c3ccccc23)cc1	-2.4	-1.2	-4.2	-0.2	2.4	-3.3
CC(C)c1ccc2[nH]c3c(c2c1)[C@@H]1CCN2C(=O)CCC[C@H](C3)[C@H]12	-13.1	-6.0	-3.7	-0.9	13.1	-21.3
Cc1ccc(C)c(C(=O)CN2C(=O)NC3(CCCCCC3)C2=O)c1	1.1	-5.5	9.0	2.4	-1.1	-1.2
CC(C(=O)Nc1ccc(C#N)cc1)N1CCN(C(=O)C2CC2)CC1 (stereo not drawn)	4.0	-1.5	-5.4	-2.9	-4.0	2.5
COc1ccc(C)c2sc(=NC(=O)c3ccccc3)n(C)c12	-74.1	3.8	-8.1	1.9	74.1*	2.6
CCN(CC)CCC(O)(c1ccc2c(c1)OCO2)c1cc(OC)c(OC)c(OC)c1 (stereo not drawn)	2.9	-3.3	-8.7	-1.8	-2.9	-12.1
CCOc1ccc(CC(=O)Nc2cccc(-c3ccc4nnc(C)n4n3)c2)cc1	-45.6	-0.7	-13.7	-1.7	45.6	89.2*
CC(=O)c1ccc(NC(=O)CSc2nc(N3CCOCC3)nc(N3CCOCC3)n2)cc1	12.2	11.7	-5.3	0.6	-12.2	-9.6
SMILES	SR-BI uptake up	PKA-R2B act	PKA-R1A activ	CDK5 inh	SR-BI HDL uptake	dFosB activator
COc1ccc(C)cc1NC(=O)C(=O)c1cn(CC(=O)N2CCCC2)c2ccccc12	-76.9	-13.9	-4.3	-0.8	?	-3.5
C#Cc1ccc([C@H]2C=C(C(=O)O)O[C@@H](OCCCCO)C2)cc1	-5.1	-7.3	-9.0	0.3	5.1	-8.6
COc1cccc(NC(=O)CCCn2c(=O)[nH]c3ccccc3c2=O)c1	20.1	-3.6	0.8	-4.1	-20.1	-9.6
CCn1c(C)nc2cc(C(=O)N/N=C/c3cccc(OC)c3O)ccc21	-66.4	3.1	6.1	-7.8	66.4	22.0*
Cc1nn2c(-c3cccc(NC(=O)CSc4nc5ccccc5o4)c3)nnc2c2ccccc12	-76.5	-0.4	-21.3	-4.2	76.5*	-6.2
Cc1c(C(=O)OCC(=O)N(C)c2ccccc2)oc2ccccc12	-26.2	5.3	-6.0	-3.5	26.2	-8.4
Cn1cc(C(=O)N/N=C/C2=C(N3CCOCC3)C(=C\c3ccccc3)/CC2)ccc1=O	-47.5	-10.7	-7.5	-0.1	47.5	-0.6
O=C(N/N=C/c1ccccc1[N+](=O)[O-])c1ccc(CN2CCOCC2)cc1	-28.8	-3.5	1.7	-3.8	28.8	-6.8
O=S(=O)(Nc1ccc2c(c1)OCO2)c1ccc(Cl)cc1F	-30.0	-8.4	-8.7	-1.5	30.0	-12.1
Clc1ccc(/C=C\c2nccc3c2[nH]c2ccccc23)cc1	-44.9	-7.0	3.1	-3.1	44.9	27.0*
Cc1cccn2c(=O)nc(SCC(=O)NCc3ccc(F)cc3)nc12	3.5	3.8	-0.9	-0.6	-3.5	-2.2
CCN1C(=O)[C@H]2[C@@H](c3ccc(Cl)cc3)N3C(=O)CN(CC4CC4)C(=O)[C@@]3(C)[C@H]2C1=O	-5.9	-2.0	-6.1	0.6	5.9	-1.6
N#Cc1c(N)n(C2OC(CO)C(O)C2O)c2ncnc(N)c12 (stereo not drawn)	23.1	-2.7	3.5	57.1*	-23.1	-3.1
COc1ccc(-c2oc3ccc(-c4ccc5c(c4)OCO5)cc3c2C#CC2(O)CCCCC2)cc1	-84.0	-2.0	-3.2	-0.6	84.0*	3.2
O=C(COc1ccc2c(c1)OCO2)Nc1ccc(Cl)cn1	8.1	-3.1	-4.4	-0.9	-8.1	7.6

From PubChem BioAssay
